For assay [1], the system named is Escherichia coli. Description: Antibacterial activity against Escherichia coli ATCC 8739 assessed as growth inhibition at 25 ug/ml after 8 to 24 hrs by agar well diffusion method. Type of assay: functional. Particulars: read-out: DIZ. The essentials: (§1)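 Agar well diffusion on nutrient agar (peptone, yeast extract, NaCl, 2% agar, pH 7). Suspensions were set to 0.5 McFarland in sterile water, final inoculum 5x10^7 CFU/mL. Plates were swabbed and left 15 min, then ~4 mm wells received 100 µL compound in DMSO, with DMSO as control. Plates stood 2 h at room temperature, then 24 h at 37 °C. Inhibition zone diameter was measured.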
(In general: Agar diffusion results depend on both activity and mobility in agar.)

The test system of assay [2] is Escherichia coli. Description: Antibacterial activity against Escherichia coli ATCC 8739 assessed as growth inhibition at 25 to 100 ug/ml at 12 hrs by agar well diffusion method. Type of assay: functional, organism-based.
Assay [3] has as its system Staphylococcus aureus. Description: Antibacterial activity against Staphylococcus aureus ATCC 6538P assessed as growth inhibition at 100 ug/ml after 8 to 24 hrs by agar well diffusion method. The format is functional. The conditions noted are these: read-out: DIZ. Summed up:
as §1

For assay [4], the system named is Staphylococcus aureus. In words: Antibacterial activity against Staphylococcus aureus ATCC 6538P after 24 to 48 hrs. Type of assay: functional. The essentials:
(§2)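 Broth MIC in nutrient broth, pH 7.0. Inoculum came from a 16 h culture set to 0.5 McFarland, then diluted 10-fold to 1.2x10^7 CFU/mL. Compounds went from a 4 mg/mL DMSO stock to final 250 to 0.03 µg/mL. Controls were inoculum without compound and compound without inoculum. Incubation was 24-48 h at 37 °C. Then 5 µL was spotted onto agar for 24 h at 37 °C. MIC is the lowest concentration with no visible growth.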

Assay [5] has as its system Salmonella enterica subsp. enterica serovar Abony. Description: Antibacterial activity against Salmonella abony NCTC 6017 assessed as growth inhibition at 25 to 100 ug/ml at 12 hrs by agar well diffusion method. Type of assay: functional, organism-based.
Assay [6] deals with Escherichia coli. In words: Antibacterial activity against Escherichia coli ATCC 8739 assessed as growth inhibition at 100 ug/ml after 8 to 24 hrs by agar well diffusion method. Type of assay: functional. The conditions noted are these: read-out: DIZ. The essentials:
as §1

For assay [7], the system named is Escherichia coli. In words: Antibacterial activity against Escherichia coli ATCC 8739 after 24 to 48 hrs. The format is functional. The essentials:
as §2

Assay [8] has as its system Staphylococcus epidermidis. In words: Antibacterial activity against Staphylococcus epidermidis ATCC 12228 assessed as growth inhibition at 25 ug/ml after 8 to 24 hrs by agar well diffusion method. The format is functional. Summed up: as §1
Assay [9] concerns Staphylococcus aureus. Description: Antibacterial activity against Staphylococcus aureus ATCC 6538P assessed as growth inhibition at 25 ug/ml after 8 to 24 hrs by agar well diffusion method. The format is functional. The conditions noted are these: read-out: DIZ. Summed up: as §1
Assay [10] concerns Salmonella enterica subsp. enterica serovar Abony. In words: Antibacterial activity against Salmonella abony NCTC 6017 assessed as growth inhibition at 100 ug/ml after 8 to 24 hrs by agar well diffusion method. The conditions noted are these: read-out: DIZ. Type of assay: functional. The essentials: as §1
The test system is the same in assay [11]. In words: Antibacterial activity against Salmonella abony NCTC 6017 assessed as growth inhibition at 25 ug/ml after 8 to 24 hrs by agar well diffusion method. Type of assay: functional. The conditions noted are these: read-out: DIZ. Summed up:
as §1

Assay [12] relates to Staphylococcus aureus. In words: Antibacterial activity against Staphylococcus aureus ATCC 6538P assessed as growth inhibition at 25 to 100 ug/ml at 12 hrs by agar well diffusion method. Type of assay: functional, organism-based.
For assay [13], the system named is Salmonella enterica subsp. enterica serovar Abony. Description: Antibacterial activity against Salmonella abony NCTC 6017 after 24 to 48 hrs. The format is functional. Summed up:
as §2

In assay [14] the test system is Staphylococcus epidermidis. In words: Antibacterial activity against Staphylococcus epidermidis ATCC 12228 assessed as growth inhibition at 25 to 100 ug/ml at 12 hrs by agar well diffusion method. Type of assay: functional, organism-based.
In assay [15] the test system is Staphylococcus epidermidis. Description: Antibacterial activity against Staphylococcus epidermidis ATCC 12228 assessed as growth inhibition at 100 ug/ml after 8 to 24 hrs by agar well diffusion method. Type of assay: functional. The essentials:
as §1

The test system of assay [16] is Staphylococcus epidermidis. Description: Antibacterial activity against Staphylococcus epidermidis ATCC 12228 after 24 to 48 hrs. Type of assay: functional. Summed up:
as §2

Each structure is given as a SMILES string. ≈ marks a conversion by molar mass, not a printed value. Calls of active or inactive are those of the source. The rule behind the calls is not given here. Some results are limits rather than exact numbers.

As usually defined, the MIC is the least concentration at which growth counts as inhibited. A higher MIC goes with a less susceptible organism. On to `CCOC(=O)C1(C)C(C)NC(=O)N(C)C1c1ccc(OC)cc1` (stereo not drawn), for which the values for the zone of inhibition at 25 µg/mL (in the assay on Escherichia coli [1]; in the assay with Staphylococcus aureus [9]; in assay [11]) were 13 mm, 10 mm and 10 mm, respectively. Further, the outcome (in the assay on Escherichia coli [2]; in [5]; in the assay on Staphylococcus aureus [12]; in assay [14]) was inactive. For the same compound, the zone of inhibition at 100 µg/mL in the assay with Staphylococcus aureus [3] is 12 mm; in the assay with Escherichia coli [6], 14 mm; in [10] it was 13 mm. In addition, the minimum inhibitory concentration (MIC) is 68 µg/mL (≈ 212 µM) against Staphylococcus aureus [4], 68 µg/mL (≈ 212 µM) in the assay on Escherichia coli [7], 68 µg/mL (≈ 212 µM) in assay [13] and above 250 µg/mL in [16]. Also, the “diameter of the inhibition zone (DIZ)” value in assay [8] and in assay [15] was “inactive” each time.

For `CCOC(=O)C1(C)C(C)NC(=S)N(C)C1c1ccccc1` (stereo not drawn), the zone of inhibition at 25 µg/mL in the assay on Escherichia coli [1] turned out to be 14 mm; in the assay on Staphylococcus aureus [9], 10 mm; in assay [11], 16 mm. The result (in the assay with Escherichia coli [2]; in assay [5]; with Staphylococcus aureus [12]; in assay [14]) was inactive. Moreover, the zone of inhibition at 100 µg/mL amounted to 13 mm in the assay with Staphylococcus aureus [3], 21 mm with Escherichia coli [6] and 18 mm in assay [10]. In addition, the MIC against Staphylococcus aureus [4] was 68 µg/mL (≈ 222 µM); in the assay with Escherichia coli [7], 16 µg/mL (≈ 52.2 µM); in assay [13], 32 µg/mL (≈ 104 µM); in assay [16], above 250 µg/mL. Also, the “diameter of the inhibition zone (DIZ)” value in [8] and in [15] was “inactive” each time.

Turning to `CCOC(=O)C1(C)C(C)NC(=O)N(C)C1c1ccc(O)cc1` (stereo not drawn), the zone of inhibition at 25 µg/mL with Escherichia coli [1] is 8 mm; with Staphylococcus aureus [9], 10 mm; in [11], 11 mm. The result (with Escherichia coli [2]; in [5]; with Staphylococcus aureus [12]; in assay [14]) was inactive. Also, the values for the zone of inhibition at 100 µg/mL (in the assay with Staphylococcus aureus [3]; with Escherichia coli [6]; in assay [10]) were 12 mm, 10 mm and 14 mm, respectively. Moreover, the MIC against Staphylococcus aureus [4] is 68 µg/mL (≈ 222 µM); with Escherichia coli [7] it was 125 µg/mL (≈ 408 µM); in assay [13], 68 µg/mL (≈ 222 µM); in assay [16], above 250 µg/mL. For the same compound, the “diameter of the inhibition zone (DIZ)” value in [8] and in [15] was “inactive” in each case.
